Published values gathered from unrelated publications.
Each line is one published result; the experiments were not run side by side.
Target: Mitogen-activated protein kinase kinase kinase 20 (MAP3K20, Homo sapiens, UniProt Q9NYL2)

`C[C@H]1CCN(c2nccc(-c3cnn4ncccc34)n2)C1` gave a remaining binding of 97% (binding; 1 µM).
The remaining binding of `O=C(O)[C@@H]1[C@@H](Cn2nnc3ccccc3c2=O)CC[C@H]1C(=O)c1ccc(OCCC2CCOCC2)cc1` is reported as 91% (cell-free assay, competition with immobilised ligand; 1 µM).
`O=C(Nc1c[nH]nc1C(=O)NC1CCNCC1)c1cc(F)cc(F)c1` has a remaining binding of 100% (binding, competition with immobilised ligand; 1 µM).
`O=C(c1ccc(Nc2ncc(Cl)c(-c3cc4ccccc4s3)n2)cc1)N1CCC(N2CCCC2)CC1` has a remaining binding of 48% (binding, competition with immobilised ligand; 1 µM).
`Nc1ncc2c(n1)-c1c([nH]c3ccc(C#CC4CC4)cc13)CCCC2` has a remaining binding of 93% (binding, competition with immobilised ligand; 1 µM).
The remaining binding of `CCCOc1ccc([C@@H]2[C@@H](C(=O)O)[C@H](c3ccc4c(c3)OCO4)CN2CC(=O)Nc2c(CC)cccc2CC)cc1` is reported as 100% (cell-free assay, competition with immobilised ligand; 1 µM).
The remaining binding of `O=C(NCCCN1CCOCC1)c1ccc(Nc2ncc(Cl)c(-c3ccc(Cl)s3)n2)cc1` is reported as 69% (binding, competition with immobilised ligand; 1 µM).
With `c1cnn2ncc(-c3ccnc(N4CCC45COC5)n3)c2c1` the remaining binding was 100% (binding; 1 µM).
With `COc1ncc2cc3ccccc3nc2c1C#N` the remaining binding was 80% (cell-free assay, competition with immobilised ligand; 5 µM).
With `Cc1cnc(Nc2ccc(C(=O)N3CCC(N4CCCC4)CC3)cc2)nc1-c1cc2ccccc2s1` the remaining binding was 43% (binding, competition with immobilised ligand; 1 µM).
The remaining binding of `C[C@@H](c1cccc(C#N)c1)n1cc(Cl)cc(C(N)=O)c1=N` is reported as 71% (cell-free assay, competition with immobilised ligand; 1 µM).
The remaining binding of `N[C@H]1CCN(c2nccc(-c3cnn4ncccc34)n2)C1` is reported as 99% (binding; 1 µM).
The remaining binding of `CCOC(=O)c1cc2cc(-c3cc(C(=O)NCc4ccc(C(=O)O)cc4)nn3C)ccc2[nH]1` is reported as 87% (cell-free assay, competition with immobilised ligand; 0.1 µM).
For `CC1CCCN1c1nccc(-c2cnn3ncccc23)n1` (stereo not shown), the remaining binding was 100% (binding; 1 µM).
`CNC(=O)[C@@H]1CC[C@@H](n2c(-c3ccc4cnccc4c3)nc3ccc(C(=O)NCc4cccc(C(N)=O)c4)cc32)C1` gave a remaining binding of 100% (binding, competition with immobilised ligand; 1 µM).
`CN(C)c1nccc(-c2cnc3ncccn23)n1` gave a remaining binding of 89% (binding; 1 µM).
For `Cc1c(NC(=O)c2cc(C(N)=O)nc3cc(F)ccc23)c(C(F)(F)F)nn1Cc1ccc(C(C)(C)C)cc1`, the remaining binding was 100% (cell-free assay, competition with immobilised ligand; 1 µM).
`c1cncc(-c2cccc(Nc3nccc(NC4CCCCC4)n3)c2)c1` gave a remaining binding of 93% (binding, competition with immobilised ligand; 10 µM).
`COc1ccnn2ncc(-c3ccnc(N(C)C)n3)c12` gave a remaining binding of 100% (binding; 1 µM).
`CS(=O)(=O)NCC[C@H](NC(=O)c1cncc2c1cnn2-c1ccc(F)cc1)c1ccnc(S(C)(=O)=O)c1` has a remaining binding of 88% (cell-free assay, competition with immobilised ligand; 1 µM).
For `CN(C)c1nccc(-c2cnn3ncccc23)n1`, the remaining binding was 100% (binding; 1 µM).
`CO[C@@H](C)c1c(Nc2ccc([C@@H](N(C)C(=O)C3CCS(=O)(=O)CC3)C(F)(F)F)cc2)cnc2cc(Cl)nn12` has a remaining binding of 100% (cell-free assay, competition with immobilised ligand; 1 µM).
